Data set [1] addresses T1, Glucocorticoid receptor (Rattus norvegicus) (UniProt P06536).
T1 sequence (whole entry): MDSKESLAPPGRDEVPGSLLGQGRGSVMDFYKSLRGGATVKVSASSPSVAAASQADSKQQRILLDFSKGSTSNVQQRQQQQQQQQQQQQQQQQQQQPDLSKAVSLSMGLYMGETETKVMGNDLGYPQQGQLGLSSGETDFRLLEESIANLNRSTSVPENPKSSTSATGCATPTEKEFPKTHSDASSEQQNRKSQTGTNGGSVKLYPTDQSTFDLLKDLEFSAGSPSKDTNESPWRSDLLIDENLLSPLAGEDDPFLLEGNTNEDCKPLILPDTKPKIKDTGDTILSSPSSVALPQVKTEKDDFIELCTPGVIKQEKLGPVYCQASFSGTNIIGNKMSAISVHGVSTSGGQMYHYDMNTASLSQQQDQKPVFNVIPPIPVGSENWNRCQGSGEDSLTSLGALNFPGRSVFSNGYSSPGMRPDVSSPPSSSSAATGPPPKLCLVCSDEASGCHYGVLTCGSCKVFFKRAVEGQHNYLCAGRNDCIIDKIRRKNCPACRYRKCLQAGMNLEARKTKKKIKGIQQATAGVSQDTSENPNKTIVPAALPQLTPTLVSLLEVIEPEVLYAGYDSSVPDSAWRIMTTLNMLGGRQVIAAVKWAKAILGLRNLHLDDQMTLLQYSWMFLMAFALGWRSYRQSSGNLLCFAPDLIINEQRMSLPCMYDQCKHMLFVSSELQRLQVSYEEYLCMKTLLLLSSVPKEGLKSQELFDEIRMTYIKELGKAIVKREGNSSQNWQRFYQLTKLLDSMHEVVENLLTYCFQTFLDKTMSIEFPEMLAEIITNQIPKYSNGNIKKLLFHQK
Briefly: Percentage reduction in thymus weight (248.99+/-23.19 mg) at 50 ug dose. It counts as functional.

The species entered for data set [2] is Homo sapiens. Kind of data set: (§1) % stability in human plasma after 60 minutes. It counts as ADME, organism-based. Conditions: 1 h. An outline of the steps:
(§2)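 Pooled heparinized plasma from 4 volunteers was incubated at 37 °C with test compound at a final concentration of 30 ug/mL, with DMSO-only controls. The reaction was stopped with 2 M citric acid at 10 and 60 min, with a zero-time sample. Supernatants were analysed by reversed-phase HPLC at 240 nm against an internal standard, in duplicate, and reported as % compound remaining.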

Data set [3] can be described thus: % stability in krebs buffer after 60 minutes. It counts as physicochemical. Conditions: for remaining at 1 h: Krebs buffer, read-out: Stability; for Stability: buffer, 1 h. The essentials: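 Test compound, at a final concentration of 30 ug/mL, was spiked into Krebs buffer at 37 °C for 60 min, then quenched with 2 M citric acid. Supernatant was analysed by reversed-phase HPLC with UV detection at 240 nm and an internal standard, in duplicate. The read-out was % compound remaining.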

Data set [4] is filed under the species Homo sapiens. Briefly: (§3) % stability in human plasma after 10 minutes. It is filed as ADME, organism-based. As to conditions: 10 min. The essentials: as §2
The next data set concerns the target T2, Glucocorticoid receptor (Homo sapiens, UniProt P04150).
T2 sequence (P04150 whole entry): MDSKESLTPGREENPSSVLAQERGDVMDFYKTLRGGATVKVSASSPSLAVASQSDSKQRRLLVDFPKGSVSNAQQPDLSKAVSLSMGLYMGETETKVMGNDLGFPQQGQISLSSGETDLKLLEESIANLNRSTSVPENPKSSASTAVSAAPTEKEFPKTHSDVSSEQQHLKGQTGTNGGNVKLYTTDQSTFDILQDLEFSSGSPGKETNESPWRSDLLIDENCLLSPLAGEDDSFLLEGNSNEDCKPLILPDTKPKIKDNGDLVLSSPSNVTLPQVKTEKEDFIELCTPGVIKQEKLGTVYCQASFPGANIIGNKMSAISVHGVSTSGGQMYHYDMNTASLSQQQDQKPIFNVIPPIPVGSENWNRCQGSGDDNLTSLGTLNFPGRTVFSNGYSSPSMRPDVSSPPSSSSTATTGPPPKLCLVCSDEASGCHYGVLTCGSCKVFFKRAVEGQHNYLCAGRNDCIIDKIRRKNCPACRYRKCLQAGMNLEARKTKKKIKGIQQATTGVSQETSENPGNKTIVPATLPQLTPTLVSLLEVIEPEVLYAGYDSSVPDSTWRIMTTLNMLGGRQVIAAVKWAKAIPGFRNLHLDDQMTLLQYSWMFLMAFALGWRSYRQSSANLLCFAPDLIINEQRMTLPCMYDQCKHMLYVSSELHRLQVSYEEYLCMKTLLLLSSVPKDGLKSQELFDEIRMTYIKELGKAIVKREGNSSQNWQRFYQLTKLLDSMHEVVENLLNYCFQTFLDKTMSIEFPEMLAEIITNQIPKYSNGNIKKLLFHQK
Kind of data set: Affinity for human glucocorticoid receptor.

Data set [5] in a line: as §1. It is filed as ADME, organism-based. As to conditions: plasma, read-out: Stability. An outline of the steps: as §2
In data set [6] the test system is Rattus norvegicus. Briefly: Inhibition of rat ear edema as percentage change in mean weight (43.03+/-1.19 mg) from control group of 55.67+/-1.22 mg at 100.00 ug dose.
Data set [7] relates to Rattus norvegicus. Briefly: Inhibition of rat ear edema as percentage change in mean weight (47.21+/-1.28 mg) from control group of 55.67+/-1.22 mg at 25.00 ug dose.
Data set [8] has as its system Rattus norvegicus. Kind of data set: Inhibition of rat ear edema as percentage change in mean weight (47.85+/-1.09 mg) from control group of 55.67+/-1.22 mg at 6.25 ug dose.
Data set [9] in a line: as §3. It counts as ADME, organism-based. As to conditions: plasma, read-out: Stability. An outline of the steps: as §2
Data set [10] concerns Rattus norvegicus. Briefly: Inhibition of rat ear edema as percentage change in mean weight (58.02+/-1.46 mg) from control group of 55.67+/-1.22 mg at 1.56 ug dose.
Data set [11] in a line: half life in human plasma. It is filed as ADME, organism-based. An outline of the steps: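 Pooled heparinised plasma from 4 volunteers, stored at −20 °C; compound spiked to final 30 ug/mL at 37 °C. Half-life taken from additional time points in this incubation; reaction stopped with 2 M citric acid, samples frozen overnight and centrifuged. Supernatant analysed by reverse-phase HPLC with UV at 240 nm, internal standard dexamethasone or hydrocortisone; duplicates.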

Data set [12] relates to Rattus norvegicus. Kind of data set: Inhibition of rat ear edema as percentage change in mean weight (55.94 +/- 3.31 mg) from control group of 72.25+/-2.24 mg at 6.25 ug dose. It counts as functional.
Data set [13] concerns Rattus norvegicus. Kind of data set: Inhibition of rat ear edema as percentage change in mean weight (49.76+/-2.12 mg) from control group of 72.25+/-2.24 mg at 25.00 ug dose. It counts as functional.
The test system of data set [14] is Rattus norvegicus. Briefly: Inhibition of rat ear edema as percentage change in mean weight (46.46+/-2.86 mg) from control group of 72.25+/-2.24 mg at 100 ug dose. It counts as functional.
The subject of data set [15] is Rattus norvegicus. Kind of data set: Inhibition of rat ear edema as percentage change in mean weight (54.84 +/- 2.18 mg) from control group of 72.25+/-2.24 mg at 10.00 ug dose. It is filed as functional.
Data set [16] has as its system Rattus norvegicus. Kind of data set: Inhibition of rat ear edema as percentage change in mean weight (71.65+/-2.81 mg) from control group of 72.25+/-2.24 mg at a 1.56 ug dose. It counts as functional.

Some results are limits rather than exact numbers.

The compound `CCCC1O[C@@H]2C[C@H]3[C@@H]4CCC5=CC(=O)C=C[C@]5(C)[C@H]4[C@@H](O)C[C@]3(C)[C@]2(C(=O)CO)O1` (stereo partly specified) showed a Reduction in data set [1] of 48%.

With `CCC[C@@H]1O[C@@H]2CC3C4C[C@H](F)C5=CC(=O)CC[C@]5(C)[C@@]4(F)[C@@H](O)C[C@]3(C)[C@]2(SC2COC(=O)C2)O1` (single isomer, unassigned; isomer B), the Stability in the data set listed under Homo sapiens [2] came out at 0%; in the data set filed under Homo sapiens [4], 56%. For the same compound, the remaining at 1 h in data set [3] stood at 100%.

Take `CC1=C(SC2CCOC2=O)[C@@]2(C)C[C@H](O)[C@@]3(F)C(CCC4=CC(=O)C=C[C@@]43C)C2C1` (single isomer, unassigned; isomer A): the Stability was 13% in the data set listed under Homo sapiens [2], 97% in data set [3] and 53% in the data set listed under Homo sapiens [4].

Broadly, the IC50 is the concentration that inhibits the measured activity by half. `CC1(C)O[C@@H]2CC3C4C[C@H](F)C5=CC(=O)C=C[C@]5(C)[C@@]4(F)[C@@H](O)C[C@]3(C)[C@]2(SC(CCO)C(=O)O)O1` (stereo partly specified): the IC50 against Glucocorticoid receptor was found to be 289 nM.

Consider `CC1(C)O[C@@H]2CC3C4C[C@H](F)C5=CC(=O)C=C[C@]5(C)[C@@]4(F)[C@@H](O)C[C@]3(C)[C@]2(S[C@@H]2CCOC2=O)O1` (stereo partly specified), for which the remaining at 1 h in data set [5] was determined as 15%; in [3], 90%. For the same compound, the Decrease came to 22.7% in the data set with Rattus norvegicus [6], 15.2% in the data set with Rattus norvegicus [7], 14% in the data set on Rattus norvegicus [8] and 0% in the data set on Rattus norvegicus [10]. For the same compound, in data set [9], the remaining at 10 min stood at 45%. This compound also displayed an IC50 against Glucocorticoid receptor of 1.4 nM.

For orientation: half-life means the time needed for the level to fall by half in the phase considered. High values mean slow loss, low ones fast loss. In the case of `CCC[C@@H]1O[C@@H]2CC3C4C[C@H](F)C5=CC(=O)CC[C@]5(C)[C@@]4(F)[C@@H](O)C[C@]3(C)[C@]2(S[C@@H]2CCOC2=O)O1` (stereo partly specified), the half-life in [11] worked out at 5 min. Further, the remaining at 1 h in [5] was determined as 0%; in [3], 91%. Also, the Decrease in the data set with Rattus norvegicus [12] worked out at 22.6%; with Rattus norvegicus [13], 31.1%; with Rattus norvegicus [14], 35.7%; in the data set on Rattus norvegicus [15], 24.1%; in the data set on Rattus norvegicus [16], 0.83%. Further, in [9], the remaining at 10 min is 19%. At Glucocorticoid receptor, the IC50 is 6.4 nM.

Turning to `CC1(C)O[C@@H]2CC3C4C[C@H](F)C5=CC(=O)CC[C@]5(C)[C@@]4(F)[C@@H](O)C[C@]3(C)[C@]2(SC2CCOC2=O)O1` (stereo partly specified), the remaining at 1 h in data set [5] came out at 0%; in [3], 89%. Besides, in data set [9], the remaining at 10 min came to 20%.

`CC1(C)O[C@@H]2CC3C4C[C@H](F)C5=CC(=O)C=C[C@]5(C)[C@@]4(F)[C@@H](O)C[C@]3(C)[C@]2(CC2CCOC2=O)O1` (single isomer, unassigned; isomer B): the remaining at 1 h was found to be 99% in data set [5] and 100% in data set [3]. Also, the remaining at 10 min in data set [9] was 100%.

As to `CC1(C)O[C@@H]2CC3C4C[C@H](F)C5=CC(=O)CC[C@]5(C)[C@@]4(F)[C@@H](O)C[C@]3(C)[C@]2(S[C@@H]2CCOC2=O)O1` (stereo partly specified), the remaining at 1 h amounted to 0% in data set [5] and 92% in data set [3]. For the same compound, in data set [9], the remaining at 10 min was found to be 28%.

`CC1=C(SC2CCOC2=O)[C@@]2(C)C[C@H](O)[C@@]3(F)C(CCC4=CC(=O)C=C[C@@]43C)C2C1` (single isomer, unassigned; isomer B): the remaining at 1 h in data set [5] stood at 8%; in [3], 98%. In the data set filed under Homo sapiens [4], this compound displayed a Stability of 17%.

Consider `CCC[C@@H]1O[C@@H]2CC3C4C[C@H](F)C5=CC(=O)C=C[C@]5(C)[C@@]4(F)[C@@H](O)C[C@]3(C)[C@]2(SC2CCOC2=O)O1` (stereo partly specified), for which the remaining at 1 h is 0% in data set [5] and 77% in data set [3]. The remaining at 10 min in data set [9] came to 0%.

As for `CCC[C@@H]1O[C@@H]2CC3C4C[C@H](F)C5=CC(=O)CC[C@]5(C)[C@@]4(F)[C@@H](O)C[C@]3(C)[C@]2(SC2COC(=O)C2)O1` (single isomer, unassigned; isomer A), the Stability in the data set listed under Homo sapiens [2] was 19%; in data set [3] it was 99%; in the data set listed under Homo sapiens [4], 28%.

Regarding `CCC[C@@H]1O[C@@H]2CC3C4C[C@H](F)C5=CC(=O)CC[C@]5(C)[C@@]4(F)[C@@H](O)C[C@]3(C)[C@]2(S[C@H]2CCOC2=O)O1` (stereo partly specified), the remaining at 1 h in [5] was determined as 0%; in data set [3] it was 82%. The remaining at 10 min in [9] is 0%.

As for `CC1(C)O[C@@H]2CC3C4C[C@H](F)C5=CC(=O)C=C[C@]5(C)[C@@]4(F)[C@@H](O)C[C@]3(C)[C@]2(CC2CCOC2=O)O1` (single isomer, unassigned; isomer A), the Stability in the data set filed under Homo sapiens [2] is recorded as 100%.

Regarding `CCC[C@@H]1O[C@@H]2CC3C4C[C@H](F)C5=CC(=O)CC[C@]5(C)[C@@]4(F)[C@@H](O)C[C@]3(C)[C@]2(SC(CCO)C(=O)O)O1` (stereo partly specified), the concentration for half-maximal inhibition (IC50) against Glucocorticoid receptor was determined as 400 nM.

`CCC[C@@H]1O[C@@H]2CC3C4C[C@H](F)C5=CC(=O)CC[C@]5(C)[C@@]4(F)[C@@H](O)C[C@]3(C)[C@]2(SCC2CCOC2=O)O1` (stereo partly specified): in [11], the half-life was greater than 240 min. For the same compound, the remaining at 1 h in data set [5] and in data set [3] was 100% each time. Also, in [9], the remaining at 10 min was determined as 100%.

As for `CCC[C@@H]1O[C@@H]2CC3C4C[C@H](F)C5=CC(=O)C=C[C@]5(C)[C@@]4(F)[C@@H](O)C[C@]3(C)[C@]2(S[C@@H]2CCOC2=O)O1` (stereo partly specified), the remaining at 1 h in data set [5] is 7%; in data set [3], 100%. In addition, the remaining at 10 min in data set [9] was 19%.

For the origin of these results see ChEMBL document CHEMBL1134348, “Novel glucocorticoid antedrugs possessing a 17beta-(gamma-lactone) ring” (J Med Chem, 2001).
